# According to ChEMBL document CHEMBL1125109, “High potency dipeptide sweeteners. 1. L-aspartyl-D-phenylglycine esters” (J Med Chem, 1990):
# Experiment: Sweetness potency relative to 5-10% of sucrose
# Format: functional
# In short: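 Human taste panel: five to ten expert male panelists tasted and spat 10 mL of sweetener solution, rating sweetness potency and quality against five sucrose standards (0.04 M/1.4% to 0.35 M/12.0%). Test solution generally equivalent to 5–10% sucrose. Potency = equi-sweet sucrose concentration divided by actual sweetener concentration; mean ± 95% confidence limit. Acute oral rat toxicity tested first.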
row,Structure (SMILES),Potency
1,COC(=O)C(NC(=O)[C@@H](N)CC(=O)O)C(=O)O[C@@H]1C(C)(C)C2CC[C@]1(C)C2 (stereo partly specified),50000
2,CC1(C)C2CC[C@](C)(C2)[C@@H]1OC(=O)[C@H](NC(=O)[C@@H](N)CC(=O)O)c1ccccc1 (stereo in doubt; 29),1200
3,CC(OC(=O)[C@H](NC(=O)[C@@H](N)CC(=O)O)c1ccccc1)C(C)(C)C (stereo partly specified),30
4,CC12CCC(O1)C(C)(C)C2COC(=O)[C@H](NC(=O)[C@@H](N)CC(=O)O)c1ccccc1 (stereo partly specified),0
5,CC12CC(O)C(C1)C(C)(C)C2OC(=O)[C@H](NC(=O)[C@@H](N)CC(=O)O)c1ccccc1 (stereo partly specified),100
6,CC1(C)SC(C)(C)C1OC(=O)[C@H](NC(=O)[C@@H](N)CC(=O)O)c1ccccc1,300
7,CC12CCC(C1)C(C)(C)C2OC(=O)[C@H](NC(=O)[C@@H](N)CC(=O)O)c1ccc(O)cc1 (stereo partly specified),420
8,CC1CCCC(C)C1OC(=O)[C@H](NC(=O)[C@@H](N)CC(=O)O)c1ccccc1 (stereo partly specified),210
9,CC1(OC(=O)[C@H](NC(=O)[C@@H](N)CC(=O)O)c2ccccc2)CC2CCC1C2 (stereo partly specified),40
10,CC1CCC(C)C1OC(=O)[C@H](NC(=O)[C@@H](N)CC(=O)O)c1ccccc1 (stereo partly specified),380
11,CC1(C)CCC(C)(C)C1OC(=O)[C@H](NC(=O)[C@@H](N)CC(=O)O)c1ccccc1,190
12,N[C@@H](CC(=O)O)C(=O)N[C@@H](C(=O)OC1C2CC3COC1C3C2)c1ccccc1 (stereo partly specified),80
13,CC12CCC(C1)C(C)(C)C2OC(=O)[C@H](NC(=O)[C@@H](N)CC(=O)O)c1ccccc1F (stereo partly specified),720
14,CC1(C)C2CCC1(C)C(OC(=O)[C@H](NC(=O)[C@@H](N)CC(=O)O)c1ccccc1)C2 (stereo partly specified),0
15,N[C@@H](CC(=O)O)C(=O)N[C@@H](C(=O)OC1CC2CCC1C2)c1ccccc1 (stereo in doubt; 26),20
16,N[C@@H](CC(=O)O)C(=O)N[C@@H](C(=O)OC1CC2CCC1C2)c1ccccc1 (stereo in doubt; 28),180
